Values joined by “and” are separate entries in the source; they are usually repeats but may differ in a detail not shown here. Identical values can stand only once.
Tested on: HEK-293T
Assay: Multiplex assay against HEK293T
Type: toxicity, cell-based
Conditions: human, number of replicates 2
Summary of the method: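 On a CQ1 microscope at 37°C and 5% CO2, live cells were imaged after compound addition. They had been stained at seeding with Hoechst33342, BioTracker Green Microtubule Cytoskeleton Dye, MitoTracker Red and Annexin V Alexa Fluor 680. CellPathfinder machine-learning gating assigned cells to Hoechst high-intensity objects or normal cells, normal cells to healthy, pyknosed or fragmented nuclei, and pyknosed cells to mitotic or apoptotic. Tubulin, mitochondrial-mass and membrane-permeability phenotypes are per cents of healthy-nucleus cells.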

[1] = 12 h, 1 µM, compound concentration 1 uM
[2] = 12 h, 10 µM, compound concentration 10 uM
[3] = 24 h, 1 µM, compound concentration 1 uM
[4] = 24 h, 10 µM, compound concentration 10 uM
[5] = 48 h, 1 µM, compound concentration 1 uM
[6] = 48 h, 10 µM, compound concentration 10 uM

SMILES: CCCN(CCc1cccs1)[C@H]1CCc2c(O)cccc2C1 [ROTIGOTINE]
- Population Apoptotic (%) [1]: 43% and 35%
- Population Fragmented Nuclei (%) [1]: 3% and 1%
- Population Healthy Nuclei (%) [1]: 83% and 85%
- Population Hoechst High Intensity Objects (%) [1]: 9% and 5%
- Population Membrane Permeable-Phenotype (%) [1]: 1% and 2%
- Population Mitochondria Different-Phenotype (%) [1]: 13% and 14%
- Population Mitotic Cells (%) [1]: 56% and 64%
- Population Normal (%) [1]: 90% and 94%
- Population Pyknosed Nuclei (%) [1]: 12%
- Population Tubulin-Different-Phenotype (%) [1]: 50% and 48%
- Total Cell Count [1]: 619 and 758
- Population Apoptotic (%) [2]: 39% and 66%
- Population Fragmented Nuclei (%) [2]: 3% and 2%
- Population Healthy Nuclei (%) [2]: 88%
- Population Hoechst High Intensity Objects (%) [2]: 8% and 5%
- Population Membrane Permeable-Phenotype (%) [2]: 4% and 2%
- Population Mitochondria Different-Phenotype (%) [2]: 13% and 17%
- Population Mitotic Cells (%) [2]: 60% and 33%
- Population Normal (%) [2]: 91% and 94%
- Population Pyknosed Nuclei (%) [2]: 7% and 8%
- Population Tubulin-Different-Phenotype (%) [2]: 66% and 65%
- Total Cell Count [2]: 592 and 535
- Population Apoptotic (%) [3]: 20% and 41%
- Population Fragmented Nuclei (%) [3]: 6% and 5%
- Population Healthy Nuclei (%) [3]: 89% and 88%
- Population Hoechst High Intensity Objects (%) [3]: 8%
- Population Membrane Permeable-Phenotype (%) [3]: 2%
- Population Mitochondria Different-Phenotype (%) [3]: 3%
- Population Mitotic Cells (%) [3]: 80% and 58%
- Population Normal (%) [3]: 91%
- Population Pyknosed Nuclei (%) [3]: 3% and 6%
- Population Tubulin-Different-Phenotype (%) [3]: 30% and 32%
- Total Cell Count [3]: 1198 and 930
- Population Apoptotic (%) [4]: 25% and 32%
- Population Fragmented Nuclei (%) [4]: 5% and 7%
- Population Healthy Nuclei (%) [4]: 89% and 86%
- Population Hoechst High Intensity Objects (%) [4]: 8% and 9%
- Population Membrane Permeable-Phenotype (%) [4]: 2% and 4%
- Population Mitochondria Different-Phenotype (%) [4]: 9% and 5%
- Population Mitotic Cells (%) [4]: 74% and 67%
- Population Normal (%) [4]: 91% and 90%
- Population Pyknosed Nuclei (%) [4]: 5%
- Population Tubulin-Different-Phenotype (%) [4]: 50% and 47%
- Total Cell Count [4]: 859 and 863
- Population Apoptotic (%) [5]: 5% and 13%
- Population Fragmented Nuclei (%) [5]: 18% and 11%
- Population Healthy Nuclei (%) [5]: 79% and 85%
- Population Hoechst High Intensity Objects (%) [5]: 9% and 10%
- Population Membrane Permeable-Phenotype (%) [5]: 5% and 3%
- Population Mitochondria Different-Phenotype (%) [5]: 0%
- Population Mitotic Cells (%) [5]: 94% and 86%
- Population Normal (%) [5]: 90% and 89%
- Population Pyknosed Nuclei (%) [5]: 2%
- Population Tubulin-Different-Phenotype (%) [5]: 11% and 17%
- Total Cell Count [5]: 3231 and 2107
- Population Fragmented Nuclei (%) [6]: 22% and 16%
- Population Healthy Nuclei (%) [6]: 76% and 81%
- Population Hoechst High Intensity Objects (%) [6]: 9% and 8%
- Population Membrane Permeable-Phenotype (%) [6]: 7% and 6%
- Population Mitochondria Different-Phenotype (%) [6]: 0% and 1%
- Population Mitotic Cells (%) [6]: 83% and 95%
- Population Normal (%) [6]: 90% and 91%
- Population Pyknosed Nuclei (%) [6]: 1% and 2%
- Population Tubulin-Different-Phenotype (%) [6]: 22% and 24%
- Total Cell Count [6]: 2378 and 2001

SMILES: CC(C)N(CCCCOCC(=O)NS(C)(=O)=O)c1cnc(-c2ccccc2)c(-c2ccccc2)n1 [SELEXIPAG]
- Population Apoptotic (%) [1]: 50% and 55%
- Population Fragmented Nuclei (%) [1]: 3% and 4%
- Population Healthy Nuclei (%) [1]: 81% and 80%
- Population Hoechst High Intensity Objects (%) [1]: 8% and 6%
- Population Membrane Permeable-Phenotype (%) [1]: 2%
- Population Mitochondria Different-Phenotype (%) [1]: 17% and 14%
- Population Mitotic Cells (%) [1]: 49% and 44%
- Population Normal (%) [1]: 91% and 93%
- Population Pyknosed Nuclei (%) [1]: 14% and 15%
- Population Tubulin-Different-Phenotype (%) [1]: 52% and 41%
- Total Cell Count [1]: 669 and 660
- Population Apoptotic (%) [2]: 58% and 64%
- Population Fragmented Nuclei (%) [2]: 5% and 6%
- Population Healthy Nuclei (%) [2]: 80% and 81%
- Population Hoechst High Intensity Objects (%) [2]: 9% and 10%
- Population Membrane Permeable-Phenotype (%) [2]: 1% and 0%
- Population Mitochondria Different-Phenotype (%) [2]: 14% and 15%
- Population Mitotic Cells (%) [2]: 41% and 35%
- Population Normal (%) [2]: 90% and 89%
- Population Pyknosed Nuclei (%) [2]: 14% and 11%
- Population Tubulin-Different-Phenotype (%) [2]: 51% and 44%
- Total Cell Count [2]: 616 and 713
- Population Apoptotic (%) [3]: 46% and 55%
- Population Fragmented Nuclei (%) [3]: 6% and 7%
- Population Healthy Nuclei (%) [3]: 83% and 81%
- Population Hoechst High Intensity Objects (%) [3]: 7% and 8%
- Population Membrane Permeable-Phenotype (%) [3]: 2% and 1%
- Population Mitochondria Different-Phenotype (%) [3]: 4% and 3%
- Population Mitotic Cells (%) [3]: 53% and 45%
- Population Normal (%) [3]: 92% and 91%
- Population Pyknosed Nuclei (%) [3]: 9% and 11%
- Population Tubulin-Different-Phenotype (%) [3]: 27% and 22%
- Total Cell Count [3]: 1034 and 989
- Population Apoptotic (%) [4]: 50% and 54%
- Population Fragmented Nuclei (%) [4]: 13% and 7%
- Population Healthy Nuclei (%) [4]: 77% and 82%
- Population Hoechst High Intensity Objects (%) [4]: 10% and 9%
- Population Membrane Permeable-Phenotype (%) [4]: 2% and 1%
- Population Mitochondria Different-Phenotype (%) [4]: 2% and 5%
- Population Mitotic Cells (%) [4]: 50% and 45%
- Population Normal (%) [4]: 89% and 90%
- Population Pyknosed Nuclei (%) [4]: 8% and 9%
- Population Tubulin-Different-Phenotype (%) [4]: 13% and 24%
- Total Cell Count [4]: 1214 and 906
- Population Apoptotic (%) [5]: 13% and 14%
- Population Fragmented Nuclei (%) [5]: 12% and 10%
- Population Healthy Nuclei (%) [5]: 83% and 86%
- Population Hoechst High Intensity Objects (%) [5]: 8%
- Population Membrane Permeable-Phenotype (%) [5]: 4% and 5%
- Population Mitochondria Different-Phenotype (%) [5]: 0%
- Population Mitotic Cells (%) [5]: 86% and 85%
- Population Normal (%) [5]: 91%
- Population Pyknosed Nuclei (%) [5]: 3%
- Population Tubulin-Different-Phenotype (%) [5]: 7%
- Total Cell Count [5]: 2736 and 2374
- Population Apoptotic (%) [6]: 25% and 19%
- Population Fragmented Nuclei (%) [6]: 25% and 22%
- Population Healthy Nuclei (%) [6]: 71% and 75%
- Population Hoechst High Intensity Objects (%) [6]: 9%
- Population Membrane Permeable-Phenotype (%) [6]: 5% and 7%
- Population Mitochondria Different-Phenotype (%) [6]: 0%
- Population Mitotic Cells (%) [6]: 74% and 80%
- Population Normal (%) [6]: 90%
- Population Pyknosed Nuclei (%) [6]: 2%
- Population Tubulin-Different-Phenotype (%) [6]: 8% and 13%
- Total Cell Count [6]: 3157 and 2195
